These results are taken from PubChem BioAssay AID652000 (Sanford-Burnham Center for Chemical Genomics, 2013).

Screen size: about 2,400 compounds; fewer than 10 were called active. These entries were drawn from the full list. Values without a mark were called inactive.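 How the source made its calls: active means activation of at least 50%; inactive means the rest.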

Sequence of G-protein coupled receptor 183 (Homo sapiens) (P32249 whole entry, looked up): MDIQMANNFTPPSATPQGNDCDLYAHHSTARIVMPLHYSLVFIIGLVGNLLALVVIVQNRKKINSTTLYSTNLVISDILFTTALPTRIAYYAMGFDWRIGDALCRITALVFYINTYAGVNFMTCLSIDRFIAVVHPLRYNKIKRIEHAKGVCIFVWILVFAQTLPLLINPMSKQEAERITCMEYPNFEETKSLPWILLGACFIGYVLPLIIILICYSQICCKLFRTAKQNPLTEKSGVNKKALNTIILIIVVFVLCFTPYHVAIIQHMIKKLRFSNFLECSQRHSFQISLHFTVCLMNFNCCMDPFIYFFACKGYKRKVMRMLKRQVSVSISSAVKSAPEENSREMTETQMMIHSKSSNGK

In this assay the target is G-protein coupled receptor 183 (Homo sapiens) (UniProt P32249). The assay is described as follows: EBI2 agonist activity of antagonist hits, confirmation, counter-screen for EBI2 antagonist project, cell-based, single concentration, agonist mode, luminescence (AID 652000). As to conditions: EBI2-expressing cells, 60 min, at 5 µM, hits give high values, 0% vehicle, 100% 7α,25-dihydroxycholesterol control. The method in brief:
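Test system – beta-arrestin recruitment reporter cells, agonist mode · Amount – 1500 cells in each well · Probe or stimulus – no added oxysterol for test compounds · Compound dosing – single concentration, 2.5 nL of 10 mM stock · Timing – 37°C overnight seeding and 60-min compound, 25°C dark 60-min detection · Measured by – luminescence · Benchmarks – 7alpha,25-OHC wells as positive control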
Take `O=C(NCc1ccc(Cl)cc1)C1CCN(S(=O)(=O)c2cccs2)CC1`: the activation was 0.21%.

Take `O=C(CCNS(=O)(=O)c1ccccc1)NCCSc1ccc(Br)cc1`: the activation was -1.84%.

With `Cc1ccc(O/C=C2\OC(=O)c3ccccc32)cc1`, the activation is -0.84%.

On to `O=C(COc1ccc2ccccc2c1)N1CCN(C(=O)c2cccs2)CC1`, for which the activation was 0.16%.

Turning to `COc1ccc(/C=C/C(=O)c2ccc(OC)cc2O)cc1`, the activation is -0.61%.

For the molecule `Fc1ccc(N2CCN(Cc3cnc(Oc4ccc(Br)cc4)s3)CC2)cc1`, the activation was 1.8%.

With `CCOC(=O)N1CCN(C(=O)COc2ccc(Cl)cc2C)CC1`, the activation is 0.57%.

For `CN(Cc1ccc(F)cc1)C(=O)COc1ccc2ccccc2c1`, the activation was 0.62%.

Consider `Cc1ccc(S(=O)(=O)N2CCN(C(=O)CSc3cc(C)ccc3C)CC2)c(C)c1`, for which the activation was 1.03%.

Turning to `Cc1ccc2oc(=O)c3cnn(CC(=O)N(Cc4ccco4)C4CCCCC4)c3c2c1`, the activation is -0.75%.

Regarding `Cc1cc(C)cc(Oc2nc3c(C)cccn3c(=O)c2/C=C(\C#N)C(=O)NC2CCS(=O)(=O)C2)c1` (stereo unspecified), the activation was -1.11%.

As for `Cc1cc(Cl)c2oc(C(=O)N3CCC(O)(c4ccccc4)CC3)c(C)c2c1`, the activation is -0.43%.

On to `COc1ccc(CNC(=O)CN(c2ccc(OC)c(Cl)c2)S(=O)(=O)c2ccc(C)cc2)cc1`, for which the activation was -1.61%.

On to `Cc1ccc(N2CC(C(=O)Nc3ccc(S(=O)(=O)N4CCCC4)cc3)CC2=O)cc1C` (stereo unspecified), for which the activation is 1.21%.

On to `O=C(C(c1ccccc1)c1ccccc1)N1CCN(CC(O)COc2ccccc2)CC1` (stereo unspecified), for which the activation was -0.02%.

On to `O=C(CC(c1ccccc1)c1ccccc1)NCC(O)c1ccc([N+](=O)[O-])cc1` (stereo unspecified), for which the activation is -0.61%.

Take `Cc1ccc(S(=O)(=O)N2CCN(CC(=O)N/N=C/c3ccc(Br)s3)CC2)cc1`: the activation is 0.71%.

With `N#CC(=C1CCCC1)c1nc(-c2ccc(Cl)cc2)cs1`, the activation was -0.93%.

`Cc1cc(OCC(=O)N2CCN(c3ncccn3)CC2)ccc1Cl`: the activation was 1.39%.

Regarding `O=C(/C=C/c1ccc(Cl)cc1)N1CCN(c2ccccc2[N+](=O)[O-])CC1`, the activation was 1.03%.

Take `O=C(Nc1ncc2c(n1)CC(c1ccco1)CC2=O)c1ccc(Cl)cc1` (stereo unspecified): the activation is 1.34%.

On to `CCOc1ccc(CCN2C(=S)N([C@@H](CC(C)C)CN3CCC[C@@H]3CN3C(=S)NC[C@@H]3Cc3ccc(O)cc3)C[C@@H]2Cc2ccc(O)cc2)cc1`, for which the activation was -0.93%.

With `COc1ccc(OCC(=O)N2CCN(C(=O)COc3ccccc3)CC2)cc1`, the activation is -0.25%.

Take `O=C(NNC(=O)c1ccc2ccccc2c1)c1ccc(Cl)cc1`: the activation was 0.21%.

As for `COc1cccc(-c2cc(C(=O)N3CCN(c4ccccc4OC)CC3)no2)c1`, the activation was -0.66%.

Turning to `COc1ccc(-c2cc(C3CCN(c4ncccc4[N+](=O)[O-])CC3)[nH]n2)cc1`, the activation was -0.52%.

`FC(F)(F)Oc1ccccc1C(c1nnnn1C1CCCCC1)N1CCN(C/C=C/c2ccccc2)CC1` (stereo unspecified): the activation was 2.25%.

With `Cc1ccc(OCC(=O)N2CCN(C(=O)c3cccnc3)CC2)cc1`, the activation was 0.16%.

For `CC1CCc2sc3nc(N4CCN(CCO)CC4)n4ncnc4c3c2C1` (stereo unspecified), the activation was 1.12%.

With `Cc1nc2ccc(C(=O)N3CCN(c4ccccc4)CC3)cc2s1`, the activation was -1.39%.

For the molecule `Cc1cs/c(=N\N=C\c2ccc(O)cc2)n1Cc1ccco1`, the activation is -0.2%.

For `CCOc1ccc(CN(Cc2ccco2)S(=O)(=O)c2ccc(-n3cnnn3)c(OC)c2)cc1`, the activation is 0.3%.

On to `Fc1ccccc1/C=N/Nc1cc(N2CCCCC2)ncn1`, for which the activation was -1.29%.

Consider `CC(C)Cn1c(N2CCN(C(=O)/C=C/c3ccccc3)CC2)nc2ccccc21`, for which the activation is -1.2%.

For `COc1cccc(NC(=O)Cn2c3ccccc3c3nc4n(c(=O)c32)CCS4)c1`, the activation is -1.89%.

As for `Cc1ccc(OCCNC(=O)CCNS(=O)(=O)c2ccc(Br)cc2)cc1`, the activation was -0.93%.

Consider `CCN(CC(=O)NCc1cccs1)C(=O)/C=C/c1ccc(C)cc1`, for which the activation was 0.57%.

Take `Cc1cccc(N2CCN(C(=O)c3cc4c(=O)[nH]c5ccccc5c4n3C)CC2)c1C`: the activation was 2.57%.

`O=C(COc1ccc2c(c1)CCC2)N1CCN(c2ccc(F)cc2)CC1`: the activation was -1.43%.

As to `O=C(COc1ccc(Cl)cc1)N1CCN(c2cccc(C(F)(F)F)c2)CC1`, the activation was 1.62%.

As to `Cc1nc(-c2ccccc2)sc1C(=O)/C=C/c1ccccc1`, the activation is 1.39%.

Regarding `N#Cc1ccc(C(c2nnnn2CCc2ccccc2)N2CCCCCC2)cc1` (stereo unspecified), the activation was 0.07%.

As for `COc1ccccc1N1CCN(C(=O)c2cc(=O)c3cc(C)ccc3o2)CC1`, the activation is 0.39%.

As for `O=C(c1cc2cc(F)ccc2[nH]1)N1CCN(c2ccc(F)cc2)CC1`, the activation was 1.94%.

Regarding `COc1ccc(NC(=O)N2CCC(Cc3ccccc3)CC2)cc1`, the activation is -0.34%.

As to `Cc1ccc(-c2nn(-c3ccccc3)cc2/C=C/C(=O)Nc2cccc(S(N)(=O)=O)c2)cc1`, the activation was 1.07%.

For the molecule `Cc1cccc(NC(=O)CN2CCN(C(=O)C3CCN(C(=O)/C=C/c4ccccc4)CC3)CC2)c1C`, the activation was -0.88%.

As for `Cc1ccc2oc(=O)c3cnn(CC(=O)N4CCCCCC4)c3c2c1`, the activation was -0.61%.

Consider `CC(=O)c1nn(-c2ccc(C)cc2)cc1C(=O)c1cccc(Br)c1`, for which the activation was 1.07%.

For `COc1ccc([C@H]2CC(=O)C=C(c3ccc(C)cc3)C2)cc1`, the activation was 1.12%.

`CCOc1ccc(C(C)=O)cc1COC(=O)c1cnc(Cl)c(Cl)c1`: the activation was -0.57%.

Consider `O=C(c1cc2ccccc2s1)N1CCN(c2ccccn2)CC1`, for which the activation is -1.48%.

Take `CCC1Nc2ncnc(N3CCN(c4ccccc4)CC3)c2N(Cc2ccc(Cl)cc2)C1=O` (stereo unspecified): the activation was -4.52%.

For the molecule `CC1(Cc2ccccc2C#N)C(=O)Nc2ccc(-c3ccc4[nH]ccc4c3)cc21` (stereo unspecified), the activation was -0.66%.

On to `O=C(c1cc2ccccc2o1)N1CCN(S(=O)(=O)c2ccc(Cl)s2)CC1`, for which the activation is 0.16%.

Consider `COc1ccc(Nc2cc(Sc3ccc(OC)cc3)ncn2)cc1`, for which the activation was -0.07%.
